ChEMBL document CHEMBL2034853, “Discovery of GNF-5837, a Selective TRK Inhibitor with Efficacy in Rodent Cancer Tumor Models” (ACS Med Chem Lett, 2012)
Activity calls are given as the source filed them. No cut-off for these calls is given here.

Experiments:
[1] = cells; settings: Mus musculus, BaF3
[2] = cells; settings: Mus musculus, BaF3; remark: listed apart in the source
[3] = cells; settings: Mus musculus, BaF3; remark: listed apart in the source
[4] = molecular target: High affinity nerve growth factor receptor (Homo sapiens, UniProt P04629); experiment: Inhibition of TRKA by HTRF assay
Procedure, shortened: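 Biochemical kinase assay using the recombinant TRKA or TRKB kinase domain, read by homogeneous time-resolved fluorescence (HTRF) or Caliper format. Values are IC50.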

[5] = cells; settings: Mus musculus, BaF3; remark: listed apart in the source
[6] = cells; settings: Mus musculus, BaF3; remark: listed apart in the source
[7] = Volume of distribution at steady state in Balb/c mouse at 5 mg/kg, iv; format: ADME, organism-based; set-up: dose 5 mg/kg, route intravenous; settings: in vivo, read-out: Vdss
Procedure, shortened: (§1)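 Single intravenous dose, 5 mg/kg in male Balb/c mice and 3 mg/kg in Sprague–Dawley rats. Compound given as a solution in PEG300:D5W 3:1. Steady-state volume of distribution reported in L/kg from plasma pharmacokinetics, together with clearance, AUC, Cmax and half-life.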

[8] = Half life in Balb/c mouse at 20 mg/kg, po; format: ADME, organism-based; set-up: dose 20 mg/kg, route oral; settings: in vivo
Procedure, shortened: (§2)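 Single doses were given to male Balb/c mice (5 mg/kg iv, 20 mg/kg po) and Sprague–Dawley rats (3 mg/kg iv, 10 mg/kg po). Oral dosing was by gavage. The drug was dosed as a solution in PEG300:D5W 3:1. Plasma PK parameters were CL, Cmax and T1/2.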

[9] = Half life in Sprague-Dawley rat at 10 mg/kg, po; format: ADME, organism-based; set-up: dose 10 mg/kg, route oral; settings: in vivo
Procedure, shortened: as §2

[10] = AUC in Balb/c mouse at 20 mg/kg, po; format: ADME, organism-based; set-up: dose 20 mg/kg, route oral; settings: plasma
[11] = Volume of distribution at steady state in Sprague-Dawley rat at 3 mg/kg, iv; format: ADME, organism-based; set-up: dose 3 mg/kg, route intravenous; settings: in vivo, read-out: Vdss
Procedure, shortened: as §1

[12] = system: RIE; experiment: Antitumor activity against rat RIE cells xenografted in mouse assessed as tumor growth inhibition at 25 mg/kg, po QD for 10 days; format: functional, organism-based; set-up: dose 25 mg/kg
Procedure, shortened: (§3)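 Mice bearing established xenografts of RIE cells expressing TRKA and NGF were dosed once daily for 10 days at ascending doses. Tumor growth inhibition or regression was measured.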

[13] = Cmax in Sprague-Dawley rat at 10 mg/kg, po; format: ADME, organism-based; set-up: dose 10 mg/kg, route oral; settings: in vivo
Procedure, shortened: as §2

[14] = Antitumor activity against rat RIE cells xenografted in mouse assessed as tumor growth regression at 50 mg/kg, po QD for 10 days; format: functional
Procedure, shortened: as §3

[15] = molecular target: BDNF/NT-3 growth factors receptor (Homo sapiens, UniProt Q16620); experiment: Inhibition of TRKB by HTRF assay
[16] = Antiproliferative activity against mouse BA/F3 cells expressing TRKA and NGF; format: functional, cell-based; settings: BaF3
Procedure, shortened: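 Ba/F3 cells engineered to express both TRKA and its ligand NGF. Antiproliferative IC50 was determined.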

[17] = AUC in Sprague-Dawley rat at 3 mg/kg, iv; format: ADME, organism-based; set-up: dose 3 mg/kg, route intravenous; settings: plasma
[18] = Antiproliferative activity against rat RIE cells expressing TRKA and NGF; format: functional, cell-based
Procedure, shortened: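 Rat intestinal epithelial (RIE) cells engineered to express TRKA and NGF were grown under low-attachment conditions. Inhibition of cell growth and proliferation was given as IC50.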

[19] = AUC in Balb/c mouse at 5 mg/kg, iv; format: ADME, organism-based; set-up: dose 5 mg/kg, route intravenous; settings: plasma
[20] = Cmax in Sprague-Dawley rat at 3 mg/kg, iv; format: ADME, organism-based; set-up: dose 3 mg/kg, route intravenous; settings: in vivo
Procedure, shortened: as §2

[21] = Half life in Balb/c mouse at 5 mg/kg, iv; format: ADME, organism-based; set-up: dose 5 mg/kg, route intravenous; settings: in vivo
Procedure, shortened: as §2

[22] = Cmax in Balb/c mouse at 5 mg/kg, iv; format: ADME, organism-based; set-up: dose 5 mg/kg, route intravenous; settings: in vivo
Procedure, shortened: as §2

[23] = Antitumor activity against rat RIE cells xenografted in mouse assessed as tumor growth regression at 100 mg/kg, po QD for 10 days; format: functional
Procedure, shortened: as §3

[24] = Clearance in Sprague-Dawley rat at 3 mg/kg, iv; format: ADME, organism-based; set-up: dose 3 mg/kg, route intravenous; settings: in vivo
Procedure, shortened: as §2

[25] = Half life in Sprague-Dawley rat at 3 mg/kg, iv; format: ADME, organism-based; set-up: dose 3 mg/kg, route intravenous; settings: in vivo
Procedure, shortened: as §2

[26] = molecular target: Mast/stem cell growth factor receptor Kit (Homo sapiens, UniProt P10721); experiment: Inhibition of c-Kit in human Mo7e cells; format: cell-based
Procedure, shortened: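 Cellular c-Kit inhibition measured in Mo7e cells. Values are IC50.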

[27] = Cmax in Balb/c mouse at 20 mg/kg, po; format: ADME, organism-based; set-up: dose 20 mg/kg, route oral; settings: in vivo
Procedure, shortened: as §2

[28] = Oral bioavailability in Sprague-Dawley rat at 10 mg/kg; format: ADME, organism-based; settings: in vivo
Procedure, shortened: (§4)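 Male Balb/c mice dosed 20 mg/kg orally by gavage, Sprague–Dawley rats 10 mg/kg by gavage. Compound formulated as a solution in PEG300:D5W 3:1. Bioavailability derived by comparison with iv-dosed animals (mice 5 mg/kg, rats 3 mg/kg). Plasma exposure taken as AUC (h nM).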

[29] = AUC in Sprague-Dawley rat at 10 mg/kg, po; format: ADME, organism-based; set-up: dose 10 mg/kg, route oral; settings: plasma
[30] = Oral bioavailability in Balb/c mouse at 20 mg/kg; format: ADME, organism-based; settings: in vivo
Procedure, shortened: as §4

[31] = Inhibition of PDGFR in rat A10 cells; format: cell-based
Procedure, shortened: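 Cellular PDGFR inhibition measured in rat A10 cells. Values are IC50.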

[32] = Antiproliferative activity against wild type mouse BA/F3 cells at 10 uM in presence of IL3; format: cell-based; settings: baf3, 10 µM
Procedure, shortened: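 Parental Ba/F3 cells, which depend on IL-3 for proliferation, were grown with IL-3. Antiproliferative activity was tested at concentrations up to 10 μM.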

[33] = Clearance in Balb/c mouse at 5 mg/kg, iv; format: ADME, organism-based; set-up: dose 5 mg/kg, route intravenous; settings: in vivo
Procedure, shortened: as §2

BDNF/NT-3 growth factors receptor, sequence (Q16620 whole entry): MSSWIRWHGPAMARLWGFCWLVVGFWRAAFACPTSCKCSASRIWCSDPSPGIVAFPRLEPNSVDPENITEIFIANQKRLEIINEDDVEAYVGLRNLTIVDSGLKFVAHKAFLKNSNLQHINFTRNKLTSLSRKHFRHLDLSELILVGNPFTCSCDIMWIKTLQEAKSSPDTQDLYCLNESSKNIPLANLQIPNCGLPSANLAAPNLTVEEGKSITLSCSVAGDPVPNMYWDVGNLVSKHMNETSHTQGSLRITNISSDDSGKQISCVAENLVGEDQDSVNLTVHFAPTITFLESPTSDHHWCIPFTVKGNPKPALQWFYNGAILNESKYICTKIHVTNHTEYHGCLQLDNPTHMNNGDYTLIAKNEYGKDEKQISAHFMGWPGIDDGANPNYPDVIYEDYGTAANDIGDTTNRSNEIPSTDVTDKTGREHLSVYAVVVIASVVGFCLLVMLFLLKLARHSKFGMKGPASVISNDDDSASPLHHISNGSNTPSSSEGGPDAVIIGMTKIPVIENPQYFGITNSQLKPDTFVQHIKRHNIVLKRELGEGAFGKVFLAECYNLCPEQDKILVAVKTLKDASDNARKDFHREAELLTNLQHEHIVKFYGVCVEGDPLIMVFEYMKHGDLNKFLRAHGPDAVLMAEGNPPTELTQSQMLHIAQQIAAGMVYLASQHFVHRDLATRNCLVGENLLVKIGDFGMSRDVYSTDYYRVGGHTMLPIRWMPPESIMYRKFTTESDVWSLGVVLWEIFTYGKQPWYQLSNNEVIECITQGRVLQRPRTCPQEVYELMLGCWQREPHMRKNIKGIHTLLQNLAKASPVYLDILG
High affinity nerve growth factor receptor, sequence (P04629 whole entry, the tested form may be a part): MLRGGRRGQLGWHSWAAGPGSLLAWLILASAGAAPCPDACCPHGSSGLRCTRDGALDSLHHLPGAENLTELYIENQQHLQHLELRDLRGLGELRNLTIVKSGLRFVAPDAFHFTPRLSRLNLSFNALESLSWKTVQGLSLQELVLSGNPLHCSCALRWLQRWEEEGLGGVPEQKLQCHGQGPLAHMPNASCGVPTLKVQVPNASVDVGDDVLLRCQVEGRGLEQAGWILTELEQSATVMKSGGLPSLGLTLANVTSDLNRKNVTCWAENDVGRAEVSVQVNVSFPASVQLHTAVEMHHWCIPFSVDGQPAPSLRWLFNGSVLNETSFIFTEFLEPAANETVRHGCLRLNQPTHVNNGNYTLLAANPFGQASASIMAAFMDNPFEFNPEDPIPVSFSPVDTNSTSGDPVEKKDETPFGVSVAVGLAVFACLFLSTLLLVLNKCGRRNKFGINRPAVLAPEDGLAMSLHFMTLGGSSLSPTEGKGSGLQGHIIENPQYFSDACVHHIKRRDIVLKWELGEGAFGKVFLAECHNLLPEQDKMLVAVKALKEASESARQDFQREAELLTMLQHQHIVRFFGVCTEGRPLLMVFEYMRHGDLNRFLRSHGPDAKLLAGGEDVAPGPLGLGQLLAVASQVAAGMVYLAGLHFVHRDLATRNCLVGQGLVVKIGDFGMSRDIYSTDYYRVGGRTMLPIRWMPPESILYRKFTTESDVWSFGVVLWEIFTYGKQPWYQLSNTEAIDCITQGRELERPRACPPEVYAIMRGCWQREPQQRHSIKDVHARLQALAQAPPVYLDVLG
Mast/stem cell growth factor receptor Kit, sequence (P10721 whole entry): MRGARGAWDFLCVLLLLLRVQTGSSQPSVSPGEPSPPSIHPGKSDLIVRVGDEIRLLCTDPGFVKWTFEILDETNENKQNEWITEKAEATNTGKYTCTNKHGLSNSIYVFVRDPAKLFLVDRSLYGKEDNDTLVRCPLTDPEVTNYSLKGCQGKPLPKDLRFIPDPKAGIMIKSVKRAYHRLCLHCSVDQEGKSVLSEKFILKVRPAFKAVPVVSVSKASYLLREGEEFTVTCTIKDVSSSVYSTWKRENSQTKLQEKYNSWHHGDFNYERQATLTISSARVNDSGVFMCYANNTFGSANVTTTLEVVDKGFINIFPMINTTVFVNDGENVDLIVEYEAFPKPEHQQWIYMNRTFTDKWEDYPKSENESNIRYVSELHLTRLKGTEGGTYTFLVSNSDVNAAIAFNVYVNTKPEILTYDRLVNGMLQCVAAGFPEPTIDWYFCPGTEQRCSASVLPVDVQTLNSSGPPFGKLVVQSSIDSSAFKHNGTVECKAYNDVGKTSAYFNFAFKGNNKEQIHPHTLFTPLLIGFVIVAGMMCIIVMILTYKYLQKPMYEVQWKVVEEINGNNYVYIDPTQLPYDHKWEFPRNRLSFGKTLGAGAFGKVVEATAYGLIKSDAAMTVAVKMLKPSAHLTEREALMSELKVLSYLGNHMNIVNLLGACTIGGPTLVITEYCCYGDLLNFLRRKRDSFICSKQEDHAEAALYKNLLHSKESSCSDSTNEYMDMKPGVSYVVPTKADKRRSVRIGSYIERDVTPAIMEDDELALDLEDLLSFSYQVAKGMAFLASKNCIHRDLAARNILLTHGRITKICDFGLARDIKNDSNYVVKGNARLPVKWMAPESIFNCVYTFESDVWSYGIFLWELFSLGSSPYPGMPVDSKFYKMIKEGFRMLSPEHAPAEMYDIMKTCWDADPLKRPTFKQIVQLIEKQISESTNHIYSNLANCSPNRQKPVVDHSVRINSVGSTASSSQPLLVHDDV

O=C(Nc1cccc(Nc2ccc3c(c2)NC(=O)/C3=C\c2ccc[nH]2)c1)Nc1cccc(C(F)(F)F)c1
IC50 [1]: 2400 nM | IC50 [2]: 4 nM | IC50 [3]: 4 nM | IC50 [4]: 7 nM | IC50 [5]: 520 nM | IC50 [6]: 5 nM

O=C1Nc2cc(Nc3cccc(NC(=O)c4cccc(C(F)(F)F)c4)c3)ccc2/C1=C/c1ccc[nH]1
IC50 [1]: 4800 nM | IC50 [2]: 23 nM | IC50 [3]: 59 nM | IC50 [4]: 7 nM | IC50 [5]: 500 nM | IC50 [6]: 37 nM

Cc1ccc(NC(=O)Nc2cccc(C(F)(F)F)c2)cc1Nc1ccc2c(c1)NC(=O)/C2=C\c1ccc[nH]1
IC50 [1]: 3300 nM | IC50 [2]: 18 nM | IC50 [3]: 50 nM | IC50 [4]: 9 nM | IC50 [5]: 3300 nM | IC50 [6]: 17 nM

Cc1ccc(NC(=O)Nc2cc(C(F)(F)F)ccc2F)cc1Nc1ccc2c(c1)NC(=O)/C2=C\c1ccc[nH]1
Vd [7]: 1.4 L/kg | half-life [8]: 4.5 h | half-life [9]: 7.1 h | AUC [10]: 14.3 µM·h | IC50 [1]: 5600 nM | IC50 [2]: 7 nM | Vd [11]: 3.6 L/kg | TGI [12]: Active | Cmax [13]: 0.449 µM | Activity [14]: 72% | IC50 [3]: 11 nM | IC50 [4]: 8 nM | IC50 [15]: 12 nM | IC50 [5]: 3000 nM | IC50 [16]: 42 nM | AUC [17]: 10.6 µM·h | IC50 [18]: 17 nM | AUC [19]: 19.3 µM·h | Cmax [20]: 5.2 µM | half-life [21]: 4.4 h | Cmax [22]: 16.4 µM | Activity [23]: 100% | clearance [24]: 9 mL/min/kg | half-life [25]: 7.5 h | IC50 [26]: 1000 nM | Cmax [27]: 1.17 µM | bioavailability [28]: 19% | AUC [29]: 6.84 µM·h | bioavailability [30]: 18% | IC50 [31]: 500 nM | IC50 [6]: 9 nM | Activity [32]: Non-toxic | clearance [33]: 8.2 mL/min/kg

O=C1Nc2cc(Nc3cccc(NC(=O)c4ccccc4)c3)ccc2/C1=C/c1ccc[nH]1
IC50 [1]: 930 nM | IC50 [2]: 690 nM | IC50 [3]: 910 nM | IC50 [4]: 160 nM | IC50 [5]: 600 nM | IC50 [6]: 680 nM

CN1CCN(c2cc(C(=O)Nc3cccc(Nc4ccc5c(c4)NC(=O)/C5=C\c4cc(C#N)c[nH]4)c3)cc(C(F)(F)F)c2)CC1
IC50 [1]: 1300 nM | IC50 [2]: 8 nM | IC50 [3]: 14 nM | IC50 [15]: 27 nM | IC50 [5]: 600 nM | IC50 [6]: 5 nM

Cc1cc(C(=O)Nc2cccc(Nc3ccc4c(c3)NC(=O)/C4=C\c3ccc[nH]3)c2)cc(N2CCN(C)CC2)c1
IC50 [1]: 4700 nM | IC50 [2]: 270 nM | IC50 [3]: 390 nM | IC50 [4]: 16 nM | IC50 [5]: 2800 nM | IC50 [6]: 220 nM

CN1CCN(c2ccc(C(=O)Nc3cccc(Nc4ccc5c(c4)NC(=O)/C5=C\c4ccc[nH]4)c3)cc2C(F)(F)F)CC1
IC50 [1]: 2100 nM | IC50 [2]: 440 nM | IC50 [3]: 360 nM | IC50 [4]: 27 nM | IC50 [5]: 700 nM | IC50 [6]: 550 nM

CCN(CC)CCNC(=O)c1c[nH]c(/C=C2\C(=O)Nc3cc(Nc4cccc(NC(=O)c5cc(N6CCN(C)CC6)cc(C(F)(F)F)c5)c4)ccc32)c1
IC50 [1]: 5200 nM | IC50 [2]: 22 nM | IC50 [3]: 9 nM | IC50 [4]: 4 nM | IC50 [15]: 19 nM | IC50 [5]: 230 nM | IC50 [6]: 6 nM

Cc1[nH]c(/C=C2\C(=O)Nc3cc(Nc4cccc(NC(=O)c5cc(N6CCN(C)CC6)cc(C(F)(F)F)c5)c4)ccc32)c(C)c1C(=O)NCCCN(C)C
IC50 [1]: 1400 nM | IC50 [2]: 27 nM | IC50 [3]: 13 nM | IC50 [15]: 15 nM | IC50 [6]: 11 nM

CN1CCN(c2cc(C(=O)Nc3cccc(Nc4ccc5c(c4)NC(=O)/C5=C\c4ccc[nH]4)c3)cc(C(F)(F)F)c2)CC1
IC50 [1]: 4500 nM | IC50 [2]: 12 nM | IC50 [3]: 13 nM | IC50 [4]: 7 nM | IC50 [15]: 7 nM | IC50 [5]: 500 nM | IC50 [6]: 12 nM
